According to ChEMBL document CHEMBL5696444 (Nat Commun, 2017):
The source made the active and inactive calls. No cut-off for these calls is given here.

How the values were obtained:
[1] = target: Proto-oncogene tyrosine-protein kinase receptor Ret (Homo sapiens) (UniProt P07949); experiment: Inhibition of RET (unknown origin) at 1000 nM in the presence of ATP by Kinome scan method relative to control
[2] = target: 3-phosphoinositide-dependent protein kinase 1 (PDPK1) (Homo sapiens) (UniProt O15530); experiment: Inhibition of PDK1 Direct (unknown origin) at 100 nM in the presence of ATP by Kinome scan method relative to control
[3] = target: Proto-oncogene tyrosine-protein kinase ROS (Homo sapiens) (UniProt P08922); experiment: Inhibition of ROS1 (unknown origin) at 1000 nM in the presence of ATP by Kinome scan method relative to control
[4] = target: Death-associated protein kinase 1 (Homo sapiens) (UniProt P53355); experiment: Inhibition of DAPK1 (unknown origin) at 100 nM in the presence of ATP by Kinome scan method relative to control
HCT-116 [5] = experiment: Induction of cell cycle arrest in human HCT-116 cells assessed as S phase at 10 uM incubated for 24 hrs by flow cytometry analysis (Rvb=46.4%); assay type: functional
[6] = target: Mitogen-activated protein kinase 14 (Homo sapiens) (UniProt Q16539); experiment: Inhibition of MAPK14 (unknown origin) at 1000 nM in the presence of ATP by Kinome scan method relative to control
HCT-116 [7] = experiment: Induction of apoptosis in human HCT-116 cells assessed as late apoptosis at 1 uM incubated for > 6 hrs by annexin V/PI staining based analysis (Rvb=6.12%); assay type: functional
[8] = target: Focal adhesion kinase 1 (Homo sapiens) (UniProt Q05397); experiment: Inhibition of PTK2 (unknown origin) at 100 nM in the presence of ATP by Kinome scan method relative to control
[9] = target: PI3-kinase p110-alpha/p85-alpha (Homo sapiens) (UniProt P27986+P42336); experiment: Inhibition of PIK3CA/PIK3R1 (unknown origin) at 100 nM in the presence of ATP by Kinome scan method relative to control; assay type: protein-complex assay
[10] = target: Dual specificity protein kinase CLK1 (Homo sapiens) (UniProt P49759); experiment: Inhibition of CLK (unknown origin) in human HCT-116 cells assessed as induction in alternative splicing effect in S6K canonical isoform incubated for 6 hrs by RT-PCR analysis; assay type: cell-based; conditions: dose 0.2-5 µM
Summary of the method: (§1)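 Cells exposed to graded T3 concentrations for 6 h (chosen to avoid cytotoxicity), with a DMSO vehicle control. Total RNA was reverse-transcribed with oligo-dT primers. Targeted splice or conjoined-gene products were quantified by real-time qPCR or by targeted next-generation sequencing. Conjoined-gene isoform expression was normalized to a sequenced housekeeping gene.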

HCT-116 [11] = experiment: Induction of apoptosis in human HCT-116 cells assessed as necrosis cells at 10 uM incubated for > 6 hrs by annexin V/PI staining based analysis (Rvb=0.55%); assay type: functional
[12] = target: Ephrin type-A receptor 2 (Homo sapiens) (UniProt P29317); experiment: Inhibition of EPHA2 (unknown origin) at 1000 nM in the presence of ATP by Kinome scan method relative to control
[13] = target: Mitogen-activated protein kinase 14 (Homo sapiens) (UniProt Q16539); experiment: Inhibition of MAPK14 (unknown origin) at 100 nM in the presence of ATP by Kinome scan method relative to control
HCT-116 [14] = experiment: Induction of apoptosis in human HCT-116 cells assessed as viable cells at 1 uM incubated for > 6 hrs by annexin V/PI staining based analysis (Rvb=90.04%); assay type: functional; conditions: read-out: Activity
[15] = target: Dual specificity protein kinase CLK1 (Homo sapiens) (UniProt P49759); experiment: Inhibition of CLK (unknown origin) in human 184-hTERT cells assessed as induction in alternative splicing effect in S6K skipped exon /canonical form incubated for 6 hrs by RT-PCR analysis; assay type: cell-based; conditions: dose 0.2-5 µM; summary of the method: as §1
[16] = target: T1, Dual specificity protein kinase CLK2 (Homo sapiens, UniProt P49760); experiment: Inhibition of N-terminal FLAG-tagged human CLK2 at 123 nM in the presence of ATP by Kinome scan method relative to control; conditions: time > 6.0 hrs
[17] = target: Mitogen-activated protein kinase 8 (Homo sapiens) (UniProt P45983); experiment: Inhibition of MAPK8 (unknown origin) at 100 nM in the presence of ATP by Kinome scan method relative to control
[18] = target: Dual specificity protein kinase CLK1 (Homo sapiens) (UniProt P49759); experiment: Inhibition of CLK1 (unknown origin) at 1110 nM in the presence of ATP by Kinome scan method relative to control; conditions: time > 6.0 hrs
[19] = target: Serine/threonine-protein kinase B-raf (Homo sapiens) (UniProt P15056); experiment: Inhibition of BRAF (unknown origin) at 1000 nM in the presence of ATP by Kinome scan method relative to control
[20] = target: Protein kinase C alpha type (Homo sapiens) (UniProt P17252); experiment: Inhibition of PRKCA (unknown origin) at 1000 nM in the presence of ATP by Kinome scan method relative to control
[21] = target: Ephrin type-A receptor 2 (Homo sapiens) (UniProt P29317); experiment: Inhibition of EPHA2 (unknown origin) at 100 nM in the presence of ATP by Kinome scan method relative to control
[22] = target: T1, Dual specificity protein kinase CLK2; experiment: Inhibition of N-terminal FLAG-tagged CLK2 in human HCT-116 cells assessed as increase in CLK2 protein level at 0.5 to 0.1 uM incubated for 6 hrs by immunoblot analysis; assay type: cell-based; conditions: dose 0.5-0.1 µM
[23] = target: AMP-activated protein kinase (AMPK) alpha-1/beta-1/gamma-1 (Homo sapiens) (UniProt P54619+Q9Y478+Q13131); experiment: Inhibition of AMPK A1/B1/G1 (unknown origin) at 1000 nM in the presence of ATP by Kinome scan method relative to control; assay type: protein-complex assay
[24] = target: Mitogen-activated protein kinase 9 (Homo sapiens) (UniProt P45984); experiment: Inhibition of MAPK9 (unknown origin) at 100 nM in the presence of ATP by Kinome scan method relative to control
[25] = target: Dual specificity mitogen-activated protein kinase kinase 2 (Homo sapiens) (UniProt P36507); experiment: Inhibition of MAP2K2 (unknown origin) at 1000 nM in the presence of ATP by Kinome scan method relative to control
HCT-116 [26] = experiment: Induction of cell cycle arrest in human HCT-116 cells assessed as sub G0/G1 phase at 0.1 uM incubated for 6 hrs by flow cytometry analysis (Rvb=1.6%); assay type: functional
[27] = target: Cyclin-dependent kinase 5/CDK5 activator 1 (Homo sapiens) (UniProt Q00535+Q15078); experiment: Inhibition of CDK5/p25 (unknown origin) at 1000 nM in the presence of ATP by Kinome scan method relative to control; assay type: protein-complex assay
[28] = target: Serine/threonine-protein kinase Chk1 (Homo sapiens) (UniProt O14757); experiment: Inhibition of CHEK1 (unknown origin) at 100 nM in the presence of ATP by Kinome scan method relative to control
[29] = target: Dual specificity tyrosine-phosphorylation-regulated kinase 1A (Homo sapiens, UniProt Q13627); experiment: Inhibition of DYRK1A (unknown origin) at 123 nM in the presence of ATP by Kinome scan method relative to control; conditions: time > 6.0 hrs
[30] = target: Mitogen-activated protein kinase 11 (Homo sapiens) (UniProt Q15759); experiment: Inhibition of MAPK11 (unknown origin) at 1000 nM in the presence of ATP by Kinome scan method relative to control

Chain of Dual specificity protein kinase CLK1 (Homo sapiens) (P49759 whole entry, looked up, canonical isoform): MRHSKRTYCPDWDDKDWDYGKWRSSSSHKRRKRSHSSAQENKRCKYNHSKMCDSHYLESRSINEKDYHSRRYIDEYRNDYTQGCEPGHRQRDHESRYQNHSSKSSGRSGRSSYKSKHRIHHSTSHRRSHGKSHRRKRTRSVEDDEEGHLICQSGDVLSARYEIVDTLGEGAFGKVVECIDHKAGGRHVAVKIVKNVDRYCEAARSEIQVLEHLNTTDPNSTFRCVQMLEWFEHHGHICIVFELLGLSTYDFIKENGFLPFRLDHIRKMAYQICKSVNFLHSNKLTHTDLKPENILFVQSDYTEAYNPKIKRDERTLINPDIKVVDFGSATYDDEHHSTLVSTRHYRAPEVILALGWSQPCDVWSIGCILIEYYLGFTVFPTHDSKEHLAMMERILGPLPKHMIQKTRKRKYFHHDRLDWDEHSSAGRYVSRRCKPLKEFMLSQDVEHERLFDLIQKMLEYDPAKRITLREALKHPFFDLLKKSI
Chain of Mitogen-activated protein kinase 14 (Homo sapiens) (Q16539 whole entry): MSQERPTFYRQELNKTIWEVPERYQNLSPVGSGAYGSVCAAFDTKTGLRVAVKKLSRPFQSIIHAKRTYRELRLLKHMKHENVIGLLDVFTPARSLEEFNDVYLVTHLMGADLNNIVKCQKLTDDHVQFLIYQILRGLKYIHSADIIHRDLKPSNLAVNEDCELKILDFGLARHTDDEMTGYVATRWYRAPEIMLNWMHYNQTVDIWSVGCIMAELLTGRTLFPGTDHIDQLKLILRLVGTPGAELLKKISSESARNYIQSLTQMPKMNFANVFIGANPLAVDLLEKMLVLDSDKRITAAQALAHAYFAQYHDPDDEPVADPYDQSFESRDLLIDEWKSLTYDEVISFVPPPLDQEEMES
Chain of Ephrin type-A receptor 2 (Homo sapiens) (P29317 whole entry): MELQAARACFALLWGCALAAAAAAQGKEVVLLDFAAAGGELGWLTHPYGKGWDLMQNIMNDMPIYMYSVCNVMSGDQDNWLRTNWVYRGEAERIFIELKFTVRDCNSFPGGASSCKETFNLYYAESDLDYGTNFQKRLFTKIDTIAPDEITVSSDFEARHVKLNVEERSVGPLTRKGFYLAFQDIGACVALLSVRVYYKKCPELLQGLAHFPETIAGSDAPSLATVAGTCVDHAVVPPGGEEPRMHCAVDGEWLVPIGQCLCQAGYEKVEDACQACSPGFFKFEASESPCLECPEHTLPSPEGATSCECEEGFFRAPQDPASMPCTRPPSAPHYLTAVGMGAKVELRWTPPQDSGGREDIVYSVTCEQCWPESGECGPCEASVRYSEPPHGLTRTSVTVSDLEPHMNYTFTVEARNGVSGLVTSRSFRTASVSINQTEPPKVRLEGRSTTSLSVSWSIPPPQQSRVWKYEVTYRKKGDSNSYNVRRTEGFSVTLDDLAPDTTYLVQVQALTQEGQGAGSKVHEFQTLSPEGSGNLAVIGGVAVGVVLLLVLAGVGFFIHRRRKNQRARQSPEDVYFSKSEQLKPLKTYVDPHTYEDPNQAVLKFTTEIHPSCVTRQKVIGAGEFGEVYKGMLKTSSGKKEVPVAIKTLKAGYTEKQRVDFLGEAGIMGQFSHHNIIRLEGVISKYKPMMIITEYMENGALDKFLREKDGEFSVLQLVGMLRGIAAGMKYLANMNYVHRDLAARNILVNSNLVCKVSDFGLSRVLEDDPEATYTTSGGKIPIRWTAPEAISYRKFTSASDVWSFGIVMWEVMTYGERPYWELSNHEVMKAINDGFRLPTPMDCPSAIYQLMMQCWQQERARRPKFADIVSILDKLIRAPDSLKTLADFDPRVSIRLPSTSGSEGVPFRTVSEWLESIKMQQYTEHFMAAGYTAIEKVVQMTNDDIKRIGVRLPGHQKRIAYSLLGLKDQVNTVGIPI
T1 sequence (P49760 whole entry, looked up): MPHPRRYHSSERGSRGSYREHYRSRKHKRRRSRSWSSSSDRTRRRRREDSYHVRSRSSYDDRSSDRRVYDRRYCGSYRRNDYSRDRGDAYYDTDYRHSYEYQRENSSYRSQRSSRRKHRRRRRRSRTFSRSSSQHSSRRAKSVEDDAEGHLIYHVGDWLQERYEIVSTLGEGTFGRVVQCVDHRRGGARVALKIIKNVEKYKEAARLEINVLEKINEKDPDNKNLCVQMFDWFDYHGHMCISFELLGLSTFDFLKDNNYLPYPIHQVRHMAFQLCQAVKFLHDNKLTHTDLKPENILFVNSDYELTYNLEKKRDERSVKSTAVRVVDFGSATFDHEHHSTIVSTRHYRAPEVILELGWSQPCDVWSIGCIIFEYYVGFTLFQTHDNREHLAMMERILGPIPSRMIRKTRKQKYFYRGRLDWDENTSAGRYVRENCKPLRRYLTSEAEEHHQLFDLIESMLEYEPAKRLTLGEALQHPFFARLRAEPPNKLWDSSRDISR
Chain of Dual specificity mitogen-activated protein kinase kinase 2 (Homo sapiens) (P36507 whole entry): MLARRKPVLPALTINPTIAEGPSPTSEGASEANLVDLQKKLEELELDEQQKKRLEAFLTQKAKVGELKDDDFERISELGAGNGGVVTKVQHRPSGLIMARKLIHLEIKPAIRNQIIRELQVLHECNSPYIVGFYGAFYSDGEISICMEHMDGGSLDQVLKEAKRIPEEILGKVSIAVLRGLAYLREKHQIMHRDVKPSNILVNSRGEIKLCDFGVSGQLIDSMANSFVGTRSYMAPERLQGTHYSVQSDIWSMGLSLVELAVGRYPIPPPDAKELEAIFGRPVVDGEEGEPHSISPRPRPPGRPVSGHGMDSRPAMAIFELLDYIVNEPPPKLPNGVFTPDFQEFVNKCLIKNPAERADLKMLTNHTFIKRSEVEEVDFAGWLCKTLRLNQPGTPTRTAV
Chain of AMP-activated protein kinase (AMPK) alpha-1/beta-1/gamma-1 (Homo sapiens) (P54619 whole entry): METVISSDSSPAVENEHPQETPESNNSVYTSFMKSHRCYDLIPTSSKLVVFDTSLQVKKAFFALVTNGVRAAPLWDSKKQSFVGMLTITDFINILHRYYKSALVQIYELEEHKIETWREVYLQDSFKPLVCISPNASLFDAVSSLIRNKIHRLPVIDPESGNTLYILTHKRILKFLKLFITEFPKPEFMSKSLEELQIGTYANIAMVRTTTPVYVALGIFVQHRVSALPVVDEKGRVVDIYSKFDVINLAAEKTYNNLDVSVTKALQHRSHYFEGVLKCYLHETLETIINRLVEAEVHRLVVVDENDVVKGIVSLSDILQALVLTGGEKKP
Chain of AMP-activated protein kinase (AMPK) alpha-1/beta-1/gamma-1 (Homo sapiens) (Q13131 whole entry partner): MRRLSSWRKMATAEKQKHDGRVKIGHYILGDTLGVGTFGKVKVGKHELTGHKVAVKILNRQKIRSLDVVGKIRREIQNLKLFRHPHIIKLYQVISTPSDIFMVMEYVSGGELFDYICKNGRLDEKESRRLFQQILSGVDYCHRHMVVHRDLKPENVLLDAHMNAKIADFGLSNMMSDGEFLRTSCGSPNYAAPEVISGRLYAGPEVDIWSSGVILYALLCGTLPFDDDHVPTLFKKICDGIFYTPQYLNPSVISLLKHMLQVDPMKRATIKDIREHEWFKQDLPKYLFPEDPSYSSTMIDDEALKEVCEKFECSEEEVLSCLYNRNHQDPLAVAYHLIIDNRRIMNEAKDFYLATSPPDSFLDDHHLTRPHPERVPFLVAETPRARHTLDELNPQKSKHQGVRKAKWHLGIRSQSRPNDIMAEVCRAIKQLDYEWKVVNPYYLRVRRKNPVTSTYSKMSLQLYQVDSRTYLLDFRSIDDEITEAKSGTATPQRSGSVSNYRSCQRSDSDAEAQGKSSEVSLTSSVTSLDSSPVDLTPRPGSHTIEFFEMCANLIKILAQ
Chain of AMP-activated protein kinase (AMPK) alpha-1/beta-1/gamma-1 (Homo sapiens) (Q9Y478 2-270 partner limits assumed): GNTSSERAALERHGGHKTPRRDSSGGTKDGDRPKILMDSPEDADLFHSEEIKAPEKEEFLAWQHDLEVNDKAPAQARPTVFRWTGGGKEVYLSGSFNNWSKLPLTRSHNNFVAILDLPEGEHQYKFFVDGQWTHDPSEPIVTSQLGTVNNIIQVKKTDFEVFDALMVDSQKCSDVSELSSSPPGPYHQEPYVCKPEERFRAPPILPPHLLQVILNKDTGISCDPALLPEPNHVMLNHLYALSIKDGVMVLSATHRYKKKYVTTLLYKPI
Chain of Proto-oncogene tyrosine-protein kinase receptor Ret (Homo sapiens) (P07949 whole entry): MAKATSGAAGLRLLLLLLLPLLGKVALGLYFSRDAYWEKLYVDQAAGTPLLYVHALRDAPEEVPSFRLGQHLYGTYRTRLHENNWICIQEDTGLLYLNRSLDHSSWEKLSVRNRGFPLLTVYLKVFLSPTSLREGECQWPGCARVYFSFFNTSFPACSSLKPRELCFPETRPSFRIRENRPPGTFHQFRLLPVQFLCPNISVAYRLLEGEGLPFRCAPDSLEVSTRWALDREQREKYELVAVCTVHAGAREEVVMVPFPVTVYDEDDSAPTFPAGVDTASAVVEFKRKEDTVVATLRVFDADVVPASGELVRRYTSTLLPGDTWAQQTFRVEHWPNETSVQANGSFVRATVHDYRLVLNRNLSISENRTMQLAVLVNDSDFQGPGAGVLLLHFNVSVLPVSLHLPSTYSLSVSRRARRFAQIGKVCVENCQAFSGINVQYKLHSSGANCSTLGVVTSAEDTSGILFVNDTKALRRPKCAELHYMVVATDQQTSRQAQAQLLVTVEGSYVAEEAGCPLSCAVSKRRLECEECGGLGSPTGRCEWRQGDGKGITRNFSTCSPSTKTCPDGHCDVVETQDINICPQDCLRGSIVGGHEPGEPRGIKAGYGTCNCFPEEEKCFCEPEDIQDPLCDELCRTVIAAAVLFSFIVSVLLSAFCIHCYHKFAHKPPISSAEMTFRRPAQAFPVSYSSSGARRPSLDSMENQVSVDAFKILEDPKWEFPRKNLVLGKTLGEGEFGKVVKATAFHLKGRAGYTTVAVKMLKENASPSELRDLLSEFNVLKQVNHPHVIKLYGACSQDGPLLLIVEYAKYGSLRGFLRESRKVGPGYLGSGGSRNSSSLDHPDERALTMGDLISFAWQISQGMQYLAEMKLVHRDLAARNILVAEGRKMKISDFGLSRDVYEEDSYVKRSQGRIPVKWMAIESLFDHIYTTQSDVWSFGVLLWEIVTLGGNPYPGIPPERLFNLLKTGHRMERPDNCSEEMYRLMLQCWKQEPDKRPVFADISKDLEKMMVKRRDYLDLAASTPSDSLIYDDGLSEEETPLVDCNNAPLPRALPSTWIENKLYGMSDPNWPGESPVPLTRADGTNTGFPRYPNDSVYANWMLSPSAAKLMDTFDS

In the case of CN1CCN(C(=O)C(C)(C)c2ccc(C(=O)Nc3cn4cc(-c5ccncc5)ccc4n3)cc2)CC1 [T3-CLK], the inhibition [1] is reported as -2%, the inhibition [2] is reported as -1% and the inhibition [3] is reported as 0%. It also gave an inhibition [4] of -4%, an Activity (HCT-116 [5]) of 41% and an inhibition [6] of 6%. For the same compound, the Activity (HCT-116 [7]) was 7.46%, the inhibition [8] was -9% and the inhibition [9] was 4%. The inhibition [10] was “Dose-Dependent Effect”, the Activity (HCT-116 [11]) was 0.86% and the inhibition [12] was -6%. For the same compound, the inhibition [13] was 5%, the viability at 1 µM (HCT-116 [14]) was 88.4% and the inhibition [15] was “Dose-Dependent Effect”. The inhibition [16] was 92%, the inhibition [17] was 5% and the inhibition [18] was 99%. The inhibition [19] was 17%, the inhibition [20] was 4% and the inhibition [21] was -4%. For the same compound, the inhibition [22] was “Active”, the inhibition [23] was 0% and the inhibition [24] was 3%. For the same compound, the inhibition [25] was 14%, the Activity (HCT-116 [26]) was 1.5% and the inhibition [27] was 1%. It also gave an inhibition [28] of 10%, an inhibition [29] of 74% and an inhibition [30] of 1%.
